In one series the test system is HeLa. Nature of the series: Cytotoxicity against human HeLa cells after 48 hrs by MTT assay. Format: functional, cell-based. The procedure, abridged: (§1)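 HeLa and Vero monolayers were trypsinized, washed and seeded per well (HeLa 1.5×10^4; Vero 1.25×10^4). After 24 h, diluted compounds were added with 0.05% DMSO and incubated 48 h at 37 °C in 5% CO2. Read-out was MTT. IC50 came from linear regression of dose-effect curves, at least four dilutions in quadruplicate, as mean ± S.E.M. Vincristine was the positive control.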
On the technique in general: Tetrazolium assays rely on reduction of a dye to a coloured formazan, in cell work by metabolically active cells.

For the next series, the system named is Jurkat. As to the kind of experiment: Cytotoxicity against human Jurkat cells after 48 hrs by MTT assay. It counts as functional, cell-based. The gist of the method:
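Suspension Jurkat cells were seeded at 3.00×10^4 per well. Diluted compounds were added directly, with 0.05% DMSO, and incubated 48 h at 37 °C. Read-out was MTT. IC50 came from linear regression of dose-effect curves, at least four dilutions in quadruplicate, as mean ± S.E.M. Vincristine was the positive control.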

The next series relates to Candida tropicalis. As to the kind of experiment: Antifungal activity against Candida tropicalis CECT 11901 at <100 ug/ml after 24 hrs by AFST-EUCAST method. It counts as functional, organism-based. The procedure, abridged:
(§2)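 EUCAST broth microdilution for fermentative yeasts. Seven serial dilutions were tested in duplicate at final concentrations of 100 to 2 µg/mL, with 0.05% DMSO. Inoculum was 0.5–2.5×10^5 CFU/mL. […] Amphotericin B and itraconazole served as controls (0.031–16 µg/mL). Triplicates were run in three separate assays; results are given as range and geometric mean.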

The test system of the next series is Candida albicans. As to the kind of experiment: Antifungal activity against Candida albicans ATCC 10231 at <100 ug/ml after 24 hrs by AFST-EUCAST method. It counts as functional, organism-based. The gist of the method:
as §2

A further series concerns Candida parapsilosis. Nature of the series: Antifungal activity against Candida parapsilosis ATCC 22019 at <100 ug/ml after 24 hrs by AFST-EUCAST method. It counts as functional, organism-based. The gist of the method: as §2
The test system of series [1] is Vero. As to the kind of experiment: Selectivity index, ratio of IC50 for african green monkey Vero cells to IC50 for human Jurkat cells. It counts as functional.
Series [2] relates to Human alphaherpesvirus 1. Nature of the series: Antiviral activity against Human herpesvirus 1 infected in human HeLa cells assessed as ratio of viral titer in absence of drug over viral titer in presence of drug after 36 hrs by end point titration method. It counts as functional, organism-based.
Series [3] has as its system Vero. As to the kind of experiment: Selectivity index, ratio of IC50 for african green monkey Vero cells to IC50 for human HeLa cells. It counts as functional.
Series [4] relates to Human alphaherpesvirus 1. Nature of the series: Antiviral activity against Human herpesvirus 1 infected in human HeLa cells assessed as maximal nontoxic dose caused highest viral reduction factor after 36 hrs by end point titration method. Format: functional, organism-based.
The test system of a further series is Pichia kudriavzevii. As to the kind of experiment: Antifungal activity against Candida krusei ATCC 6258 at <100 ug/ml after 24 hrs by AFST-EUCAST method. It counts as functional, organism-based. The gist of the method: as §2
Series [5] has as its system Vero. As to the kind of experiment: Cytotoxicity against african green monkey Vero cells after 48 hrs by MTT assay. Conditions: Chlorocebus sabaeus. It counts as cell-based. The procedure, abridged:
as §1

Series [6] is described as follows: Cytotoxicity against african green monkey Vero cells assessed as minimal toxic dosed detached 100% of the cell monolayer. The note with it: chlorocebus sabaeus, read-out: CC100.
In the next series the test system is Aspergillus niger. As to the kind of experiment: Antifungal activity against Aspergillus niger after 24 hrs by AFST-EUCAST method. Format: functional.
The next series deals with Aspergillus fumigatus. Nature of the series: Antifungal activity against Aspergillus fumigatus after 24 hrs by AFST-EUCAST method. It counts as functional.
Series [7] has as its system Human alphaherpesvirus 1. Nature of the series: Antiviral activity against Human herpesvirus 1 infected in african green monkey Vero cells assessed as maximal nontoxic dose caused highest viral reduction factor after 36 hrs by end point titration method. It counts as functional. The procedure, abridged:
(§3)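 HSV-1 stock was grown in HeLa cells. Two-fold compound dilutions were premixed with one infectious dose of virus for 0.5 h at 37 °C, then added to confluent HeLa or Vero monolayers for 36 h at 37 °C in 5% CO2. End-point titration gave the reduction factor, virus titer without compound over titer with compound, at the maximal nontoxic dose. Acyclovir and heparin were the controls.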

In series [8] the test system is Human alphaherpesvirus 1. Nature of the series: Antiviral activity against Human herpesvirus 1 infected in african green monkey Vero cells assessed as ratio of viral titer in absence of drug over viral titer in presence of drug after 36 hrs by end point titration method. Format: functional. The gist of the method:
as §3

The subject of a further series is Aspergillus terreus. Nature of the series: Antifungal activity against Aspergillus terreus after 24 hrs by AFST-EUCAST method. Format: functional.
The nature of series [9]: Solubility in DMSO. Format: physicochemical.
Series [10] is described as follows: Cytotoxicity against human HeLa cells assessed as minimal toxic dosed detached 100% of the cell monolayer. Conditions: read-out: CC50.

The text below walks through data of ChEMBL document CHEMBL1153719, “Synthesis and biological evaluation of dehydroabietic acid derivatives” (Eur J Med Chem, 2010).

In brackets after ≈: the same amount, converted by molar mass. Activity calls are given as the source filed them. No cut-off for these calls is given here. Bounds are passed on as bounds.

With `CC(C)c1ccc2c(c1)[C@H](O)C[C@H]1[C@](C)(C=O)CCC[C@]21C`, the figures for the IC50 with HeLa, in the series with Jurkat and in the series on Vero [5] were 23 µg/mL (≈ 76.6 µM), 12 µg/mL (≈ 39.9 µM) and 36 µg/mL (≈ 120 µM), respectively. The result in the series with Candida tropicalis, with Candida albicans, in the series on Candida parapsilosis, with Human alphaherpesvirus 1 [2], in the series with Human alphaherpesvirus 1 [4] and in the series on Pichia kudriavzevii was inactive. For the same molecule, the “Ratio IC50” value was determined as 3 in the series on Vero [1] and 1.6 with Vero [3].

As for `CC(C)c1ccc2c(c1)C(=O)C[C@H]1[C@](C)(CO)CCC[C@]21C`, the values for the half-inhibitory concentration (IC50) in the series with HeLa, with Jurkat and in the series on Vero [5] were 30 µg/mL (≈ 99.9 µM), 17 µg/mL (≈ 56.6 µM) and 27 µg/mL (≈ 89.9 µM), respectively. In addition, the result in the series with Candida tropicalis, with Candida albicans, in the series on Candida parapsilosis, in the series with Human alphaherpesvirus 1 [2], in the series on Human alphaherpesvirus 1 [4] and with Pichia kudriavzevii was inactive. In addition, the results for the “Ratio IC50” value with Vero [1] and with Vero [3] were 1.6 and 0.9, respectively. Besides, the MCC in series [6] is 25 µg/mL.

Regarding `CC(C)c1ccc2c(c1)[C@H](O)C[C@H]1[C@](C)(CO)CCC[C@]21C`, the IC50 (in general, the concentration at which inhibition is half-maximal) in the series on HeLa amounted to 20 µg/mL (≈ 66.1 µM); in the series on Jurkat, 12 µg/mL (≈ 39.7 µM); in the series with Vero [5], 30 µg/mL (≈ 99.2 µM). The outcome in the series on Candida tropicalis, in the series on Candida albicans, with Candida parapsilosis, in the series on Human alphaherpesvirus 1 [2], in the series with Human alphaherpesvirus 1 [4] and in the series with Pichia kudriavzevii was inactive. The “Ratio IC50” value is 2.5 with Vero [1] and 1.5 with Vero [3]. For the same molecule, the MIC (usually the least concentration at which growth counts as inhibited) with Aspergillus niger stood at 63 µg/mL (≈ 208 µM); in the series with Aspergillus fumigatus it was 50 µg/mL (≈ 165 µM). Further, in [6], the MCC came to 25 µg/mL.

For the molecule `CC(C)C1=CC2=CC[C@@H]3[C@](C)(CCC[C@@]3(C)C(=O)O)[C@H]2CC1`, the result in the series on Human alphaherpesvirus 1 [2] and in the series on Human alphaherpesvirus 1 [4] was inactive.

Take `Nc1nc2c(ncn2COCCO)c(=O)[nH]1` [ACYCLOVIR]: the Activity in the series with Human alphaherpesvirus 1 [7] stood at 6 µg/mL. Besides, the Ratio with Human alphaherpesvirus 1 [8] was found to be 1000. In addition, in series [6], the MCC was > 600 µg/mL.

As for `CC(C)c1ccc2c(c1)CC[C@H]1[C@](C)(C(=O)O)CCC[C@]21C` [DEHYDROABIETIC ACID], the results for the IC50 in the series with HeLa, in the series on Jurkat and with Vero [5] were 101 µg/mL (≈ 336 µM), 28 µg/mL (≈ 93.2 µM) and 91 µg/mL (≈ 303 µM), respectively. Further, the result with Candida albicans, in the series on Candida parapsilosis, with Human alphaherpesvirus 1 [2], in the series on Human alphaherpesvirus 1 [4] and with Pichia kudriavzevii was inactive. In addition, the MIC in the series on Aspergillus terreus is 39.7 µg/mL (≈ 132 µM). Besides, the “Ratio IC50” value worked out at 3.2 in the series with Vero [1] and 0.9 with Vero [3]. Moreover, in series [6], the MCC was > 50 µg/mL.

As to `CC(C)c1ccc2c(c1)CC[C@H]1[C@](C)(C=O)CCC[C@]21C` [DEHYDROABIETINAL], the IC50 in the series with HeLa was determined as 24 µg/mL (≈ 84.4 µM); with Jurkat, 17 µg/mL (≈ 59.8 µM); with Vero [5], 32 µg/mL (≈ 113 µM). In addition, the outcome with Candida tropicalis, in the series on Candida albicans, in the series with Candida parapsilosis, in the series on Human alphaherpesvirus 1 [2], with Human alphaherpesvirus 1 [4] and in the series with Pichia kudriavzevii was inactive. Besides, the “Ratio IC50” value with Vero [1] is recorded as 1.9; in the series on Vero [3] it was 1.3. Further, the MCC in series [6] amounted to 50 µg/mL.

Take `CC(=O)OC[C@]1(C)CCC[C@]2(C)c3ccc(C(C)C)cc3CC[C@@H]12` [DEHYDROABIETINOL ACETATE]: the figures for the IC50 with HeLa, in the series on Jurkat and in the series on Vero [5] were 28 µg/mL, 22 µg/mL and 95 µg/mL, respectively. Further, the outcome in the series with Candida tropicalis, with Candida albicans, in the series with Candida parapsilosis, in the series with Human alphaherpesvirus 1 [2], in the series with Human alphaherpesvirus 1 [4] and with Pichia kudriavzevii was inactive. For the same molecule, the Activity with Human alphaherpesvirus 1 [7] amounted to 25 µg/mL. For the same molecule, the “Ratio IC50” value stood at 4.3 with Vero [1] and 3.4 in the series on Vero [3]. The Ratio with Human alphaherpesvirus 1 [8] is 10. Moreover, the MCC in [6] is > 50 µg/mL.

As for `CC(C)c1ccc2c(c1)CC[C@H]1[C@](C)(COC(=O)c3ccccc3)CCC[C@]21C` [DEHYDROABIETINOLBENZOATE], the IC50 was ≥ 200 µg/mL in the series with HeLa, 57 µg/mL (≈ 146 µM) in the series with Jurkat and ≥ 200 µg/mL with Vero [5]. Also, the Activity in the series with Human alphaherpesvirus 1 [7] was 50 µg/mL. In addition, the result with Candida albicans, in the series on Candida parapsilosis, in the series with Human alphaherpesvirus 1 [2], in the series with Human alphaherpesvirus 1 [4] and in the series with Pichia kudriavzevii was inactive. Further, the “Ratio IC50” value in the series with Vero [1] was >3.5. Besides, in the series with Human alphaherpesvirus 1 [8], the Ratio worked out at 3.16. In addition, the MCC in series [6] is > 50 µg/mL.

With `CC(C)c1ccc2c(c1)CC[C@H]1[C@](C)(COC(=O)c3cccnc3)CCC[C@]21C` [DEHYDROABIETINOLNICOTINATE], in series [9], the solubility entry is given as “Insoluble”.

As for `COC(=O)[C@]1(C)CCC[C@@]2(C)[C@H]1CC=C1C=C(C(C)C)CC[C@@H]12` [METHYL ABIETATE], the MCC in series [10] came out at 11 µM. Also, the outcome with Human alphaherpesvirus 1 [2] was inactive. The outcome with Human alphaherpesvirus 1 [4] was Active.

`COC(=O)[C@]1(C)CCC[C@]2(C)c3ccc(C(C)C)cc3CC[C@@H]12` [METHYL DEHYDROABIETATE]: the half-inhibitory concentration (IC50) with HeLa turned out to be 28 µg/mL (≈ 89 µM); with Jurkat it was 21 µg/mL (≈ 66.8 µM); with Vero [5], 36 µg/mL (≈ 114 µM). Also, the outcome in the series on Candida tropicalis, in the series on Candida albicans, in the series on Candida parapsilosis, with Human alphaherpesvirus 1 [2], with Human alphaherpesvirus 1 [4] and with Pichia kudriavzevii was inactive. Moreover, the “Ratio IC50” value is given as 1.7 in the series with Vero [1] and 1.3 in the series on Vero [3]. For the same molecule, the MCC in series [6] was > 50 µg/mL.

`CC(C)c1ccc2c(c1)CC[C@H]1[C@](C)(CO)CCC[C@]21C` [POMIFERIN A]: the 50% inhibitory concentration (IC50) in the series with HeLa was found to be 13 µg/mL (≈ 45.4 µM); with Jurkat, 9.7 µg/mL (≈ 33.9 µM); with Vero [5], 38 µg/mL (≈ 133 µM). Besides, the outcome in the series on Candida tropicalis, in the series on Candida albicans, in the series on Candida parapsilosis, in the series on Human alphaherpesvirus 1 [2], with Human alphaherpesvirus 1 [4] and with Pichia kudriavzevii was inactive. The entries for the “Ratio IC50” value with Vero [1] and in the series with Vero [3] were 3.9 and 2.9, respectively. In series [6], the MCC came out at 50 µg/mL.
